Broadly, the CC50 is the concentration giving 50% cytotoxicity.

In this assay the test system is HEp-2 viability, luminescence (CellTiter-Glo). The experiment in a line: viability of uninfected HEp-2 host cells – cell-based, synthesized compounds, set 9, cytotoxicity control for RSV antiviral project, dose response (AID 504826). In outline: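 Test system: uninfected HEp-2 human cells, ATP-based viability; Measure: % viability and fitted CC50; Signal: CellTiter-Glo ATP luminescence; Timing: compound exposure six days at 37 °C, 5% CO2.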
Consider `COCCCNC(=O)c1ccc(Cn2c(=O)c3ccccc3n(Cc3ccc(C(F)(F)F)cc3)c2=O)cc1`, for which the CC50 was 95.7 µM.
Under `COCCCNC(=O)c1ccc(Cn2c(=O)c3ccccc3n(Cc3ccc([N+](=O)[O-])cc3)c2=O)cc1` stands 115 µM; under `COCCCNC(=O)c1ccc(Cn2c(=O)c3ccccc3n(Cc3ccc(Br)cc3)c2=O)cc1`, 126 µM.
As to `COCCCNC(=O)c1ccc(Cn2c(=O)c3ccccc3n(Cc3ccc(C)c(C(F)(F)F)c3)c2=O)cc1`, the CC50 was 75.2 µM.
Under `COc1ccccc1CNC(=O)C1CCN(S(=O)(=O)c2cccc3nonc23)CC1` stands 146 µM; under `Cc1ccc(C)c(NC(=O)[C@@H]2CCCN2S(=O)(=O)c2cccc3cccnc23)c1`, 25 µM.
Turning to `COCCCNC(=O)c1ccc(Cn2c(=O)c3ccccc3n(Cc3ccc(OC)cc3)c2=O)cc1`, the CC50 is 121 µM.

(Values after PubChem BioAssay AID504826 (Southern Research Specialized Biocontainment Screening …, 2011).)
